Laboratory results: ChEMBL document CHEMBL4689842, “EUbOPEN Chemogenomics Library wave 1” (2021)

Tested on: U2OS
Assay: Multiplex assay against U2OS
Assay type: toxicity, cell-based
Settings: human
How it was run: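 Compound was added to live cells that had been stained at seeding with Hoechst33342, BioTracker Green Microtubule Cytoskeleton Dye, MitoTracker Red and Annexin V Alexa Fluor 680, and imaging followed on a CQ1 microscope at 37°C and 5% CO2. CellPathfinder machine-learning gating divided cells into Hoechst high-intensity objects or normal cells, normal cells into healthy, pyknosed or fragmented nuclei, and pyknosed cells into mitotic or apoptotic. Tubulin, mitochondrial-mass and membrane-permeability phenotypes are per cents of healthy-nucleus cells.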

[1] = 12 h, 1 µM, compound concentration 1 uM, replicate 1
[2] = 12 h, 1 µM, compound concentration 1 uM, replicate 2
[3] = 12 h, 10 µM, compound concentration 10 uM, replicate 1
[4] = 12 h, 10 µM, compound concentration 10 uM, replicate 2
[5] = 24 h, 1 µM, compound concentration 1 uM, replicate 1
[6] = 24 h, 1 µM, compound concentration 1 uM, replicate 2
[7] = 24 h, 10 µM, compound concentration 10 uM, replicate 1
[8] = 24 h, 10 µM, compound concentration 10 uM, replicate 2

`NC(=O)c1ccc2nc(-c3ccc(C4(N)CCC4)cc3)c(-c3ccccc3)n2n1` [BAY-1125976] was tested, and the “Population Apoptotic (%)” value [1] was 52%, the “Population Healthy Nuclei (%)” value [1] was 79% and the “Population Hoechst High Intensity Objects (%)” value [1] was 6%. The “Population Mitochondria Different-Phenotype (%)” value [1] was 19%, the “Population Mitotic Cells (%)” value [1] was 47% and the “Population Normal (%)” value [1] was 93%. For the same molecule, the “Population Tubulin-Different-Phenotype (%)” value [1] was 46%, the “Total Cell Count” value [1] was 239 and the “Population Apoptotic (%)” value [2] was 42%. For the same molecule, the “Population Healthy Nuclei (%)” value [2] was 80%, the “Population Hoechst High Intensity Objects (%)” value [2] was 12% and the “Population Mitotic Cells (%)” value [2] was 57%. For the same molecule, the “Population Normal (%)” value [2] was 87%, the “Population Tubulin-Different-Phenotype (%)” value [2] was 35% and the “Total Cell Count” value [2] was 109. For the same molecule, the “Population Apoptotic (%)” value [3] was 66%, the “Population Healthy Nuclei (%)” value [3] was 92% and the “Population Mitochondria Different-Phenotype (%)” value [3] was 24%. For the same molecule, the “Population Mitotic Cells (%)” value [3] was 33%, the “Population Tubulin-Different-Phenotype (%)” value [3] was 27% and the “Total Cell Count” value [3] was 210. The “Population Apoptotic (%)” value [4] was 20%, the “Population Healthy Nuclei (%)” value [4] was 88% and the “Population Hoechst High Intensity Objects (%)” value [4] was 4%. The “Population Mitochondria Different-Phenotype (%)” value [4] was 23%, the “Population Mitotic Cells (%)” value [4] was 80% and the “Population Normal (%)” value [4] was 95%. For the same molecule, the “Population Tubulin-Different-Phenotype (%)” value [4] was 18%, the “Total Cell Count” value [4] was 165 and the “Population Apoptotic (%)” value [5] was 42%. The “Population Healthy Nuclei (%)” value [5] was 76%, the “Population Hoechst High Intensity Objects (%)” value [5] was 5% and the “Population Mitochondria Different-Phenotype (%)” value [5] was 18%. The “Population Mitotic Cells (%)” value [5] was 57%, the “Population Normal (%)” value [5] was 94% and the “Population Tubulin-Different-Phenotype (%)” value [5] was 23%. For the same molecule, the “Total Cell Count” value [5] was 273, the “Population Apoptotic (%)” value [6] was 44% and the “Population Healthy Nuclei (%)” value [6] was 77%. The “Population Hoechst High Intensity Objects (%)” value [6] was 8%, the “Population Mitochondria Different-Phenotype (%)” value [6] was 20% and the “Population Mitotic Cells (%)” value [6] was 55%. For the same molecule, the “Population Normal (%)” value [6] was 91%, the “Population Tubulin-Different-Phenotype (%)” value [6] was 13% and the “Total Cell Count” value [6] was 124. The “Population Apoptotic (%)” value [7] was 33%, the “Population Hoechst High Intensity Objects (%)” value [7] was 1% and the “Population Mitochondria Different-Phenotype (%)” value [7] was 31%. For the same molecule, the “Population Mitotic Cells (%)” value [7] was 66%, the “Population Normal (%)” value [7] was 98% and the “Population Tubulin-Different-Phenotype (%)” value [7] was 30%. For the same molecule, the “Total Cell Count” value [7] was 258, the “Population Apoptotic (%)” value [8] was 7% and the “Population Healthy Nuclei (%)” value [8] was 87%. The “Population Hoechst High Intensity Objects (%)” value [8] was 5%, the “Population Mitochondria Different-Phenotype (%)” value [8] was 28% and the “Population Mitotic Cells (%)” value [8] was 92%. For the same molecule, the “Population Normal (%)” value [8] was 94%, the “Population Tubulin-Different-Phenotype (%)” value [8] was 25% and the “Total Cell Count” value [8] was 213.

`CC[C@@H]1C(=O)N(C)c2cnc(Nc3ccc(C(=O)NC4CCN(C)CC4)cc3OC)nc2N1C1CCCC1` [BI-2536] was tested, and the “Population Apoptotic (%)” value [1] was 100%, the “Population Fragmented Nuclei (%)” value [1] was 16% and the “Population Healthy Nuclei (%)” value [1] was 80%. For the same molecule, the “Population Hoechst High Intensity Objects (%)” value [1] was 1%, the “Population Membrane Permeable-Phenotype (%)” value [1] was 40% and the “Population Mitochondria Different-Phenotype (%)” value [1] was 16%. The “Population Mitotic Cells (%)” value [1] was 0%, the “Population Normal (%)” value [1] was 98% and the “Population Pyknosed Nuclei (%)” value [1] was 3%. The “Population Tubulin-Different-Phenotype (%)” value [1] was 35%, the “Total Cell Count” value [1] was 142 and the “Population Apoptotic (%)” value [2] was 70%. The “Population Fragmented Nuclei (%)” value [2] was 10%, the “Population Healthy Nuclei (%)” value [2] was 79% and the “Population Hoechst High Intensity Objects (%)” value [2] was 8%. The “Population Membrane Permeable-Phenotype (%)” value [2] was 33%, the “Population Mitochondria Different-Phenotype (%)” value [2] was 24% and the “Population Mitotic Cells (%)” value [2] was 30%. The “Population Normal (%)” value [2] was 91%, the “Population Pyknosed Nuclei (%)” value [2] was 10% and the “Population Tubulin-Different-Phenotype (%)” value [2] was 34%. The “Total Cell Count” value [2] was 107, the “Population Apoptotic (%)” value [3] was 76% and the “Population Fragmented Nuclei (%)” value [3] was 15%. For the same molecule, the “Population Healthy Nuclei (%)” value [3] was 76%, the “Population Hoechst High Intensity Objects (%)” value [3] was 2% and the “Population Membrane Permeable-Phenotype (%)” value [3] was 41%. For the same molecule, the “Population Mitochondria Different-Phenotype (%)” value [3] was 72%, the “Population Mitotic Cells (%)” value [3] was 23% and the “Population Normal (%)” value [3] was 97%. For the same molecule, the “Population Pyknosed Nuclei (%)” value [3] was 8%, the “Population Tubulin-Different-Phenotype (%)” value [3] was 99% and the “Total Cell Count” value [3] was 160. For the same molecule, the “Population Apoptotic (%)” value [4] was 81%, the “Population Fragmented Nuclei (%)” value [4] was 23% and the “Population Healthy Nuclei (%)” value [4] was 67%. For the same molecule, the “Population Hoechst High Intensity Objects (%)” value [4] was 8%, the “Population Membrane Permeable-Phenotype (%)” value [4] was 51% and the “Population Mitochondria Different-Phenotype (%)” value [4] was 94%. For the same molecule, the “Population Mitotic Cells (%)” value [4] was 18%, the “Population Normal (%)” value [4] was 91% and the “Population Pyknosed Nuclei (%)” value [4] was 9%. For the same molecule, the “Population Tubulin-Different-Phenotype (%)” value [4] was 100%, the “Total Cell Count” value [4] was 123 and the “Population Apoptotic (%)” value [5] was 46%. The “Population Fragmented Nuclei (%)” value [5] was 17%, the “Population Healthy Nuclei (%)” value [5] was 73% and the “Population Hoechst High Intensity Objects (%)” value [5] was 2%. For the same molecule, the “Population Membrane Permeable-Phenotype (%)” value [5] was 20%, the “Population Mitochondria Different-Phenotype (%)” value [5] was 29% and the “Population Mitotic Cells (%)” value [5] was 53%. For the same molecule, the “Population Normal (%)” value [5] was 97%, the “Population Pyknosed Nuclei (%)” value [5] was 9% and the “Population Tubulin-Different-Phenotype (%)” value [5] was 17%. For the same molecule, the “Total Cell Count” value [5] was 145, the “Population Apoptotic (%)” value [6] was 55% and the “Population Fragmented Nuclei (%)” value [6] was 21%. The “Population Healthy Nuclei (%)” value [6] was 69%, the “Population Hoechst High Intensity Objects (%)” value [6] was 12% and the “Population Membrane Permeable-Phenotype (%)” value [6] was 15%. For the same molecule, the “Population Mitochondria Different-Phenotype (%)” value [6] was 35%, the “Population Mitotic Cells (%)” value [6] was 44% and the “Population Normal (%)” value [6] was 87%. For the same molecule, the “Population Pyknosed Nuclei (%)” value [6] was 8%, the “Population Tubulin-Different-Phenotype (%)” value [6] was 10% and the “Total Cell Count” value [6] was 115. For the same molecule, the “Population Apoptotic (%)” value [7] was 93%, the “Population Fragmented Nuclei (%)” value [7] was 18% and the “Population Healthy Nuclei (%)” value [7] was 72%. For the same molecule, the “Population Hoechst High Intensity Objects (%)” value [7] was 5%, the “Population Membrane Permeable-Phenotype (%)” value [7] was 61% and the “Population Mitochondria Different-Phenotype (%)” value [7] was 99%. The “Population Mitotic Cells (%)” value [7] was 6%, the “Population Normal (%)” value [7] was 94% and the “Population Pyknosed Nuclei (%)” value [7] was 9%. The “Population Tubulin-Different-Phenotype (%)” value [7] was 99%, the “Total Cell Count” value [7] was 180 and the “Population Apoptotic (%)” value [8] was 88%. The “Population Fragmented Nuclei (%)” value [8] was 22%, the “Population Healthy Nuclei (%)” value [8] was 70% and the “Population Hoechst High Intensity Objects (%)” value [8] was 10%. The “Population Membrane Permeable-Phenotype (%)” value [8] was 84%, the “Population Mitochondria Different-Phenotype (%)” value [8] was 100% and the “Population Mitotic Cells (%)” value [8] was 11%. The “Population Normal (%)” value [8] was 89%, the “Population Pyknosed Nuclei (%)” value [8] was 7% and the “Population Tubulin-Different-Phenotype (%)” value [8] was 100%. For the same molecule, the “Total Cell Count” value [8] was 135.
